The subject of one assay is Escherichia coli. Kind of assay: Binding affinity to Escherichia coli negative supercoiled pBR322 DNA at 10 uM after 12 hrs by ethidium bromide staining based agarose gel electrophoresis. The method, boiled down: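 Negatively supercoiled pBR322 (400 ng) in TE buffer pH 8.0 was incubated with compound at 10 μM for 12 h at room temperature. Loading buffer with sarkosyl was added. Samples were run on 1% agarose at 6 V/cm for 2.5 h in TAE pH 8.5, stained with ethidium bromide and photographed under UV.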

The next assay concerns MDA-MB-231. The assay is described as follows: Antiproliferative activity against human MDA-MB-231 cells after 72 hrs by XTT assay. Type of assay: functional, cell-based. The following applies: MDA-MB-231, 72 h. In short, it runs like this:
(§1)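 Cells kept as monolayers in DMEM with 10% FBS, penicillin, streptomycin and amphotericin at 37°C, 5% CO2. Seeded at 5 x 10³ cells/well and exposed to compound for 72 h in medium with 10% FBS. XTT plus electron-coupling reagent added, 4 h at 37°C, absorbance read at 492 nm. Percent of control growth uses mean absorbance (n = 3). The 50% value is taken from the linear portion of the curve.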

Assay [1] is described as follows: Antiproliferative activity against human H1299 cells after 72 hrs by XTT assay. Type of assay: functional, cell-based. The following applies: NCI-H1299, 72 h. In short, it runs like this: as §1
Assay [2] in a line: Antiproliferative activity against human PC3 cells after 72 hrs by XTT assay. Type of assay: functional, cell-based. The following applies: PC-3, 72 h. In short, it runs like this: as §1
Assay [3] is described as follows: Antiproliferative activity against human HuH7 cells after 72 hrs by XTT assay. Format: functional, cell-based. The following applies: Huh-7, 72 h. The method, boiled down: as §1
The subject of assay [4] is MRC5. The assay is described as follows: Antiproliferative activity against human MRC5 cells after 72 hrs by XTT assay. Type of assay: cell-based. The following applies: MRC5, 72 h. The method, boiled down: as §1
Assay [5] has as its target T1, DNA topoisomerase 1 (Homo sapiens) (UniProt P11387).
T1 sequence (whole entry): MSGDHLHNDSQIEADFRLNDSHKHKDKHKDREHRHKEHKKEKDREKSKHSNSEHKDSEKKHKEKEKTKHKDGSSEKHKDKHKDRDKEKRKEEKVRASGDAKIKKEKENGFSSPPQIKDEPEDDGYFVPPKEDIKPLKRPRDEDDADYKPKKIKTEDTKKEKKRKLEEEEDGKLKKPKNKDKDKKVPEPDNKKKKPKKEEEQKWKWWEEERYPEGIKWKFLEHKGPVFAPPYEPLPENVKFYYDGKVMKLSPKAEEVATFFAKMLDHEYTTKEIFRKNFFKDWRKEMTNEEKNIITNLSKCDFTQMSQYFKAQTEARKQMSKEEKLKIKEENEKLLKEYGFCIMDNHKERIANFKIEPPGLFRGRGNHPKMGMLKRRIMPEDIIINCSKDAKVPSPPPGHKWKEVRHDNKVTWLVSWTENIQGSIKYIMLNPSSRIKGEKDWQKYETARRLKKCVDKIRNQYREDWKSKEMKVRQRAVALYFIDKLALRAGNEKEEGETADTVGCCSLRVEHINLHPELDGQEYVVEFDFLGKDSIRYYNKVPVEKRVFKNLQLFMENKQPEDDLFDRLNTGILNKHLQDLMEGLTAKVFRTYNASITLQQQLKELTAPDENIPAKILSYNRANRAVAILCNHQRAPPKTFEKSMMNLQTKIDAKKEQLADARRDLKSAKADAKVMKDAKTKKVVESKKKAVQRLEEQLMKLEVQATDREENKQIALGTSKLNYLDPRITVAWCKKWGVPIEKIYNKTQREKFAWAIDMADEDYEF
The assay is described as follows: Inhibition of human DNA topoisomerase 1-mediated relaxation of supercoiled pBR322 DNA at 100 uM after 30 mins by ethidium bromide staining based agarose gel electrophoresis. In short, it runs like this: (§2)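 Human topo I or topo II (2 units) was reacted with 0.2 μg supercoiled pBR322 in 20 μl Tris-HCl pH 7.5 containing KCl, DTT, EDTA, MgCl2 and BSA, with DMSO held at 0.5%, for 30 min at 37°C. The reaction was stopped with SDS. Samples were run on 1% agarose in Tris-acetate/EDTA at 1.5 V/cm for 2-3 h and stained with ethidium bromide. Relaxation was quantified by densitometry of the supercoiled band area.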

The target of assay [6] is DNA topoisomerase 2-alpha (Homo sapiens) (UniProt P11388). The assay is described as follows: Inhibition of human DNA topoisomerase 2-mediated relaxation of supercoiled pBR322 DNA at 100 uM after 30 mins by ethidium bromide staining based agarose gel electrophoresis. In short, it runs like this: as §2
DNA topoisomerase 2-alpha (Homo sapiens), sequence (P11388 whole entry): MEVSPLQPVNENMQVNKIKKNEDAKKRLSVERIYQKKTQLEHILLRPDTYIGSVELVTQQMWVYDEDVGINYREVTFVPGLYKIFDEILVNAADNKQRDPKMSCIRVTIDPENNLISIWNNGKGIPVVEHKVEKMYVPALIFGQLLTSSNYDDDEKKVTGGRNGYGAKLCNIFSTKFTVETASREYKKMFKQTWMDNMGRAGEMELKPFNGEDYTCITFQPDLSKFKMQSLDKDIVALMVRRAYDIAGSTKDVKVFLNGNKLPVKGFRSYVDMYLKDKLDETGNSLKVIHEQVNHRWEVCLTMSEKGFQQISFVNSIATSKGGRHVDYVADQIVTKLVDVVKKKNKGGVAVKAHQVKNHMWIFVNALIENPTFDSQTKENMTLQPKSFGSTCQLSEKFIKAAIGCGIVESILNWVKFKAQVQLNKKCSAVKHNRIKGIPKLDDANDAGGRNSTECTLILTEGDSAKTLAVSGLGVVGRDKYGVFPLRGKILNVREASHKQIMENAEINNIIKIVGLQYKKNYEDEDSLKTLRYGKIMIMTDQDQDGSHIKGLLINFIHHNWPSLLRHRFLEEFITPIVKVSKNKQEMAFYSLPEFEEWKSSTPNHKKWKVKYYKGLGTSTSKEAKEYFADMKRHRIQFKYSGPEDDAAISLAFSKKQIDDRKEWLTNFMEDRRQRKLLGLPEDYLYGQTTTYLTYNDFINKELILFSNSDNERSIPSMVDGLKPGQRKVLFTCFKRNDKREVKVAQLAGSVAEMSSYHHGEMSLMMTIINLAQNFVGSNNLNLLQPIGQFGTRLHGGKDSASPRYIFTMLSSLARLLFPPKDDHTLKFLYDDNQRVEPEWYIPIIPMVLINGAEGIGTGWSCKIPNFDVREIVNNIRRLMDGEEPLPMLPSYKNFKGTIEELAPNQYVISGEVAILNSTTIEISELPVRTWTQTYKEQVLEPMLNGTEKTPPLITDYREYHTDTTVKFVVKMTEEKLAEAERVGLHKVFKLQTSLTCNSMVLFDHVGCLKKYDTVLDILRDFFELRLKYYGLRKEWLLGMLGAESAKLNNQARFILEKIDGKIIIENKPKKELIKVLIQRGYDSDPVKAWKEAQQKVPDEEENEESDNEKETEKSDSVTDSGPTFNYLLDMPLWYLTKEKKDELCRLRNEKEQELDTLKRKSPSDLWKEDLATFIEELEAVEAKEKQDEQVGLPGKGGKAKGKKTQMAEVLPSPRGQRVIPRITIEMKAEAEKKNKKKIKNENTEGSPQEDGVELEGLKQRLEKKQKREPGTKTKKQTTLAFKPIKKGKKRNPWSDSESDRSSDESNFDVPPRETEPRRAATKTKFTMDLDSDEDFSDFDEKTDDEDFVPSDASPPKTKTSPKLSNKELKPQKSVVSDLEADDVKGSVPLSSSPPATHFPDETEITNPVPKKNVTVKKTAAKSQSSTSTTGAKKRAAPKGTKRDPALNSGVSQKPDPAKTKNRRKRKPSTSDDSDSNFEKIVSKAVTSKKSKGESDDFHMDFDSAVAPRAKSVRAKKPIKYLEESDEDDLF
The test system of assay [7] is MRC5. Kind of assay: Selectivity index, ratio of IC50 for human MRC5 cells to IC50 for human MDA-MB-231 cells. Format: functional.
Assay [8] is described as follows: Selectivity index, ratio of IC50 for human MRC5 cells to IC50 for human H1299 cells. Format: functional.
Assay [9] relates to MRC5. The assay is described as follows: Selectivity index, ratio of IC50 for human MRC5 cells to IC50 for human PC3 cells. Type of assay: functional.
For another assay, the system named is Huh-7. The assay is described as follows: Selectivity index, ratio of IC50 for human MRC5 cells to IC50 for human HuH7 cells. Type of assay: functional.
For assay [10], the target named is T1, DNA topoisomerase 1 (Homo sapiens). The assay is described as follows: Inhibition of human DNA topoisomerase 1-mediated relaxation of supercoiled pBR322 DNA at 10 uM after 30 mins by ethidium bromide staining based agarose gel electrophoresis. The method, boiled down: as §2
Assay [11] has as its target DNA topoisomerase 2-alpha (Homo sapiens) (UniProt P11388). Kind of assay: Inhibition of human DNA topoisomerase 2-mediated relaxation of supercoiled pBR322 DNA at 10 uM after 30 mins by ethidium bromide staining based agarose gel electrophoresis. The method, boiled down: as §2

The structures appear in SMILES notation. Calls of active or inactive are those of the source. The calls are words filed in the database; no cut-off is given here. Where only a bound is given, the exact number is not on record here.

As for `O/N=C1\c2ccccc2-c2nc3ccccc3nc21`, in the assay on Escherichia coli, the result was inactive. The IC50 with MDA-MB-231 was above 10 µM; in assay [1] it was above 10 µM; in assay [2], above 10 µM; in assay [3], above 10 µM; with MRC5 [4], 51.1 µM. For the same molecule, the “topoisomerase 1 inhibition (active/inactive)” value in assay [5] was “inactive”. Further, in assay [6], the “inhibition call (active/not active)” value was “inactive”.
Consider `CN(C)CCCO/N=C1\c2ccccc2-c2nc3c(CN4CCCC4)cccc3nc21.Cl`, for which the outcome in the assay with Escherichia coli was Active. For the same molecule, the IC50 with MDA-MB-231 is 0.68 µM; in assay [1], 0.92 µM; in [2], 0.78 µM; in assay [3], 0.32 µM; with MRC5 [4], 0.9 µM. The “Ratio IC50” value was 1.32 in the assay on MRC5 [7], 0.98 in assay [8], 1.15 with MRC5 [9] and 2.81 in the assay with Huh-7. The “topoisomerase 1 inhibition (active/inactive)” value in assay [5] is “Active”. Moreover, the inhibition entry in [10] was “Active”. The “inhibition call (active/not active)” value in assay [6] was “Active”. Also, the “topoisomerase 2 inhibition (active/not active)” value in assay [11] is “inactive”.
With `CN(C)Cc1cccc2nc3c(nc12)-c1ccccc1C3=O`, in the assay with Escherichia coli, the result was inactive. Further, the IC50 is above 10 µM in the assay on MDA-MB-231; above 10 µM in assay [1]; above 10 µM in assay [2]; above 10 µM in assay [3]; 77.8 µM with MRC5 [4]. The “topoisomerase 1 inhibition (active/inactive)” value in assay [5] is “Active”. In addition, the inhibition result in assay [10] is “inactive”. The “inhibition call (active/not active)” value in assay [6] was “inactive”.
As for `Cc1cccc2nc3c(nc12)-c1ccccc1C3=O`, the outcome in the assay on Escherichia coli was inactive. Moreover, the IC50 in the assay with MDA-MB-231 was above 10 µM; in [1], above 10 µM; in assay [2] it was above 10 µM; in [3] it was above 10 µM; in the assay with MRC5 [4] it was 87.1 µM.
With `O=C1c2ccccc2-c2nc3ccccc3nc21`, the outcome with Escherichia coli was inactive. The IC50 is above 10 µM with MDA-MB-231; above 10 µM in [1]; above 10 µM in [2]; above 10 µM in assay [3]; 85.3 µM in the assay with MRC5 [4].
`O=C1c2ccccc2-c2nc3c(CN4CCCC4)cccc3nc21`: the outcome in the assay on Escherichia coli was inactive. In addition, the IC50 in the assay on MDA-MB-231 was above 10 µM; in [1] it was above 10 µM; in assay [2] it was above 10 µM; in [3] it was 6.98 µM; with MRC5 [4], 9.8 µM. Moreover, the “Ratio IC50” value with Huh-7 is given as 1.4. Moreover, the “topoisomerase 1 inhibition (active/inactive)” value in [5] was “Active”. Also, in assay [10], the inhibition entry was “inactive”. The “inhibition call (active/not active)” value in assay [6] was “inactive”.
As for `CN(C)CCCO/N=C1\c2ccccc2-c2nc3c(C(=O)O)cccc3nc21`, the result in the assay with Escherichia coli was inactive. Besides, the IC50 in the assay on MDA-MB-231 was above 10 µM; in assay [1], above 10 µM; in [2] it was above 10 µM; in assay [3], above 10 µM; in the assay with MRC5 [4], 15.1 µM. Also, the “topoisomerase 1 inhibition (active/inactive)” value in assay [5] is “inactive”. Further, in assay [6], the “inhibition call (active/not active)” value was “inactive”.
Regarding `O=Cc1cccc2nc3c(nc12)-c1ccccc1C3=O`, in the assay with Escherichia coli, the outcome was inactive. The IC50 in the assay with MDA-MB-231 is above 10 µM; in assay [1], above 10 µM; in assay [2] it was above 10 µM; in assay [3], above 10 µM; in the assay with MRC5 [4], 78.9 µM. Moreover, in assay [5], the “topoisomerase 1 inhibition (active/inactive)” value was “inactive”. Further, the “inhibition call (active/not active)” value in [6] was “inactive”.
For the molecule `O=C1c2ccccc2-c2nc3c(CN4CCCCC4)cccc3nc21`, in the assay with Escherichia coli, the result was inactive. The IC50 with MDA-MB-231 is above 10 µM; in assay [1], above 10 µM; in [2], above 10 µM; in assay [3], above 10 µM; in the assay on MRC5 [4] it was 25.9 µM. In [5], the “topoisomerase 1 inhibition (active/inactive)” value is “Active”. In addition, the inhibition entry in assay [10] was “inactive”. In addition, the “inhibition call (active/not active)” value in assay [6] was “inactive”.
As to `O=C1c2ccccc2-c2nc3c(CN4CCC(N5CCCCC5)CC4)cccc3nc21`, the result with Escherichia coli was inactive. In addition, the IC50 with MDA-MB-231 is above 10 µM; in assay [1], above 10 µM; in assay [2], above 10 µM; in assay [3], above 10 µM; in the assay on MRC5 [4], 89.7 µM. The “topoisomerase 1 inhibition (active/inactive)” value in assay [5] was “inactive”. In addition, the “inhibition call (active/not active)” value in assay [6] is “inactive”.
As for `O=C1c2ccccc2-c2nc3c(C(=O)NCCN4CCOCC4)cccc3nc21`, in the assay with Escherichia coli, the outcome was inactive. The IC50 in the assay on MDA-MB-231 was above 10 µM; in [1] it was above 10 µM; in assay [2], above 10 µM; in [3] it was above 10 µM; with MRC5 [4], 88.6 µM. Moreover, the “topoisomerase 1 inhibition (active/inactive)” value in assay [5] was “inactive”. In assay [6], the “inhibition call (active/not active)” value was “inactive”.
In the case of `CC[C@@]1(O)C(=O)OCc2c1cc1n(c2=O)Cc2cc3c(CN(C)C)c(O)ccc3nc2-1` [TOPOTECAN], the figures for the 50% inhibitory concentration (IC50) (with MDA-MB-231; in assay [2]; in the assay with MRC5 [4]) were below 0.1 µM, 9.35 µM and 4.25 µM, respectively. The “Ratio IC50” value is above 42.5 in the assay on MRC5 [7], 0.71 in assay [8], 0.45 in the assay on MRC5 [9] and 0.49 in the assay with Huh-7.
Take `O=C1c2ccccc2-c2nc3c(C(=O)O)cccc3nc21`: the outcome in the assay on Escherichia coli was inactive. The half-inhibitory concentration (IC50) in the assay with MDA-MB-231 is above 10 µM; in assay [1] it was above 10 µM; in [2] it was above 10 µM; in assay [3], above 10 µM; in the assay on MRC5 [4], 71.2 µM.
For the molecule `O/N=C\c1cccc2nc3c(nc12)-c1ccccc1/C3=N/O`, in the assay with Escherichia coli, the outcome was inactive. For the same molecule, the IC50 in the assay with MDA-MB-231 was 10.8 µM; in assay [1], 8.13 µM; in [2], 9.45 µM; in [3], 8.61 µM; in the assay on MRC5 [4], 6.54 µM. Besides, the “Ratio IC50” value with MRC5 [7] is reported as 0.61; in [8] it was 0.8; with MRC5 [9] it was 0.69; with Huh-7, 0.76. Besides, the “topoisomerase 1 inhibition (active/inactive)” value in assay [5] is “inactive”. Further, the “inhibition call (active/not active)” value in assay [6] was “inactive”.
As to `COc1ccc2c(c1)/C(=N\OCCN1CCCC1)c1c-2c(O)nc2ccccc12`, the “topoisomerase 1 inhibition (active/inactive)” value in assay [5] was “Active”. The inhibition result in [10] is “Active”. The “inhibition call (active/not active)” value in assay [6] is “Active”. Moreover, the “topoisomerase 2 inhibition (active/not active)” value in assay [11] was “Active”.
For `O=C1c2ccccc2-c2nc3c(CN4CCOCC4)cccc3nc21`, the outcome in the assay on Escherichia coli was inactive. For the same molecule, the IC50 with MDA-MB-231 was above 10 µM; in assay [1], above 10 µM; in [2], above 10 µM; in [3], above 10 µM; in the assay on MRC5 [4], 95.7 µM. Also, the “topoisomerase 1 inhibition (active/inactive)” value in assay [5] is “inactive”. For the same molecule, the “inhibition call (active/not active)” value in assay [6] is “inactive”.
